Experimental data reported in ChEMBL document CHEMBL1909525, “Synthesis and anticonvulsant activity of novel 2,6-diketopiperazine derivatives. Part 1: perhydropyrrole[1,2-a]pyrazines” (Eur J Med Chem, 2011).
Activity calls are given as the source filed them. The rule behind the calls is not given here.

How the values were obtained:
Mus musculus [1] = test: Anticonvulsant activity in ip dosed albino Carworth Farms No.1 mouse assessed as protection against maximal electroshock-induced seizure after 0.25 hrs; assay type: functional; details: albino Carworth Farms No.1, ip
How it was run: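 Mouse quantification at the time of peak effect, compound given i.p. in 0.5% methylcellulose. Groups of at least eight mice received varied doses until at least two points fell between 100 and 0% response. ED50 (MES, scMET) and TD50 (rotorod) with 95% CI by probit analysis (Finney). PI = TD50/ED50 MES.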

[2] = Neurotoxicity in ip dosed albino Carworth Farms No.1 mouse assessed as motor impairment after 0.25 hrs by rotarod test; assay type: toxicity, organism-based; details: Carworth Farms No.1 (albino), in vivo
How it was run: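 Mouse quantification at the time of peak effect, compound given i.p. in 0.5% methylcellulose. Groups of at least eight mice received varied doses until at least two points fell between 100 and 0% response. PI = TD50/ED50 MES.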

Mus musculus [3] = test: Anticonvulsant activity in ip dosed albino Carworth Farms No.1 mouse assessed as protection against electric-current for 3 secs-induced seizure after 0.25 hrs by 6Hz minimal clonic seizure test; assay type: functional; details: albino Carworth Farms No.1, ip
Mus musculus [4] = test: Anticonvulsant activity in ip dosed albino Carworth Farms No.1 mouse assessed as time needs to show peak effect for electric-current for 3 secs-induced seizure after 0.25 hrs by 6Hz minimal clonic seizure test; assay type: functional
Rattus norvegicus [5] = test: Anticonvulsant activity in po dosed albino Sprague-Dawley rat assessed as protection against maximal electroshock-induced seizure after 0.25 hrs; assay type: functional
How it was run: (§1)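 Rats dosed orally, compound in 0.5% methylcellulose. MES at 150 mA, 60 Hz, 0.2 s; scMET with pentylenetetrazole 70 mg/kg s.c. plus 30 min observation; rotorod for toxicity.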

[6] = Neurotoxicity in po dosed albino Sprague-Dawley rat assessed as motor impairment after 0.25 hrs by rotarod test; assay type: toxicity, organism-based; details: in vivo; how it was run: as §1
Rattus norvegicus [7] = test: Anticonvulsant activity in po dosed Sprague-Dawley rat assessed as time needs to show peak effect for protection against subcutaneous metrazol-induced seizure after 0.25 hrs; assay type: functional; how it was run: as §1
Mus musculus [8] = test: Anticonvulsant activity in ip dosed albino Carworth Farms No.1 mouse assessed as time needs to show peak effect for protection against subcutaneous metrazol-induced seizure; assay type: functional
Mus musculus [9] = test: Neurotoxicity in albino Carworth Farms No.1 mouse assessed as motor impairment at 30 mg/kg, ip after 0.5 hrs by rotarod test; assay type: toxicity, organism-based; parameters: dose 30 mg/kg, route intraperitoneal; details: in vivo
How it was run: (§2)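 Rotorod neurotoxicity in mice at 6 r.p.m. Compound given i.p. (30, 100, 300 mg/kg) in 0.5% methylcellulose; tested at 30 min and 4 h. Impairment is inability to keep equilibrium on the rod for a given time; scored as impaired/tested.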

Mus musculus [10] = test: Neurotoxicity in albino Carworth Farms No.1 mouse assessed as motor impairment at 100 mg/kg, ip after 0.5 hrs by rotarod test; assay type: toxicity, organism-based; parameters: dose 100 mg/kg, route intraperitoneal; details: in vivo; how it was run: as §2
Mus musculus [11] = test: Neurotoxicity in albino Carworth Farms No.1 mouse assessed as motor impairment at 300 mg/kg, ip after 0.5 hrs by rotarod test; assay type: toxicity, organism-based; parameters: dose 300 mg/kg, route intraperitoneal; details: in vivo; how it was run: as §2
Mus musculus [12] = test: Toxicity in albino Carworth Farms No.1 mouse maximal electroshock-induced seizure model assessed as death following tonic extension at 100 mg/kg, ip after 4 hrs; assay type: organism-based; parameters: dose 100 mg/kg, route intraperitoneal; details: in vivo
How it was run: (§3)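 Mice (18–25 g) were given 30, 100 or 300 mg/kg i.p. in 0.5% (v/v) aqueous methylcellulose. They were tested at 30 min and 4 h with a corneal electroshock (50 mA, 60 Hz, 0.2 s) through electrodes wetted with 0.5% butacaine hemisulphate in 0.9% NaCl. Protection was abolition of hindlimb tonic extension; death following tonic extension was noted per animals tested.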

Mus musculus [13] = test: Anticonvulsant activity in albino Carworth Farms No.1 mouse assessed as protection against subcutaneous metrazol-induced seizure at 30 mg/kg, ip after 0.5 hrs; assay type: functional, organism-based; parameters: dose 30 mg/kg
How it was run: (§4)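 Mouse scMET test. Compound given i.p. (30, 100 or 300 mg/kg) in 0.5% methylcellulose. Pentylenetetrazole 85 mg/kg (CD97) given s.c. at 0.5 or 4 h, then mice observed for 30 min. Protection is absence of clonic spasms; scored as protected/tested.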

Mus musculus [14] = test: Anticonvulsant activity in albino Carworth Farms No.1 mouse assessed as protection against subcutaneous metrazol-induced seizure at 30 mg/kg, ip after 4 hrs; assay type: functional, organism-based; parameters: dose 30 mg/kg; how it was run: as §4
Mus musculus [15] = test: Anticonvulsant activity in albino Carworth Farms No.1 mouse assessed as protection against subcutaneous metrazol-induced seizure at 100 mg/kg, ip after 0.5 hrs; assay type: functional, organism-based; parameters: dose 100 mg/kg; how it was run: as §4
Mus musculus [16] = test: Anticonvulsant activity in albino Carworth Farms No.1 mouse assessed as protection against subcutaneous metrazol-induced seizure at 100 mg/kg, ip after 4 hrs; assay type: functional, organism-based; parameters: dose 100 mg/kg; how it was run: as §4
Mus musculus [17] = test: Anticonvulsant activity in albino Carworth Farms No.1 mouse assessed as protection against subcutaneous metrazol-induced seizure at 300 mg/kg, ip after 0.5 hrs; assay type: functional, organism-based; parameters: dose 300 mg/kg; how it was run: as §4
Mus musculus [18] = test: Anticonvulsant activity in albino Carworth Farms No.1 mouse assessed as protection against subcutaneous metrazol-induced seizure at 300 mg/kg, ip after 4 hrs; assay type: functional, organism-based; parameters: dose 300 mg/kg; how it was run: as §4
Mus musculus [19] = test: Neurotoxicity in albino Carworth Farms No.1 mouse assessed as motor impairment at 100 mg/kg, ip after 4 hrs by rotarod test; assay type: toxicity, organism-based; parameters: dose 100 mg/kg, route intraperitoneal; details: in vivo; how it was run: as §2
Mus musculus [20] = test: Anticonvulsant activity in albino Carworth Farms No.1 mouse assessed as protection against maximal electroshock-induced seizure at 30 mg/kg, ip after 0.5 hrs; assay type: functional, organism-based; parameters: dose 30 mg/kg
How it was run: (§5)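 Mouse MES test with compound given i.p. (30, 100 or 300 mg/kg) in 0.5% methylcellulose; tested at 0.5 and 4 h. Corneal stimulus of 50 mA at 60 Hz for 0.2 s, electrodes primed with 0.5% butacaine in 0.9% NaCl. Protection is abolition of hindlimb tonic extension; scored as protected/tested.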

Mus musculus [21] = test: Anticonvulsant activity in albino Carworth Farms No.1 mouse assessed as protection against maximal electroshock-induced seizure at 30 mg/kg, ip after 4 hrs; assay type: functional, organism-based; parameters: dose 30 mg/kg; how it was run: as §5
Mus musculus [22] = test: Anticonvulsant activity in albino Carworth Farms No.1 mouse assessed as protection against maximal electroshock-induced seizure at 100 mg/kg, ip after 0.5 hrs; assay type: functional, organism-based; parameters: dose 100 mg/kg; how it was run: as §5
Mus musculus [23] = test: Anticonvulsant activity in albino Carworth Farms No.1 mouse assessed as protection against maximal electroshock-induced seizure at 100 mg/kg, ip after 4 hrs; assay type: functional, organism-based; parameters: dose 100 mg/kg; how it was run: as §5
Mus musculus [24] = test: Anticonvulsant activity in albino Carworth Farms No.1 mouse assessed as protection against maximal electroshock-induced seizure at 300 mg/kg, ip after 0.5 hrs; assay type: functional, organism-based; parameters: dose 300 mg/kg; how it was run: as §5
Mus musculus [25] = test: Anticonvulsant activity in albino Carworth Farms No.1 mouse assessed as protection against maximal electroshock-induced seizure at 300 mg/kg, ip after 4 hrs; assay type: functional, organism-based; parameters: dose 300 mg/kg; how it was run: as §5
Mus musculus [26] = test: Toxicity in albino Carworth Farms No.1 mouse maximal electroshock-induced seizure model assessed as death following tonic extension at 30 mg/kg, ip after 0.5 hrs; assay type: organism-based; parameters: dose 30 mg/kg, route intraperitoneal; details: in vivo; how it was run: as §3
Mus musculus [27] = test: Neurotoxicity in albino Carworth Farms No.1 mouse assessed as motor impairment at 30 mg/kg, ip after 4 hrs by rotarod test; assay type: toxicity, organism-based; parameters: dose 30 mg/kg, route intraperitoneal; details: in vivo; how it was run: as §2
Mus musculus [28] = test: Neurotoxicity in albino Carworth Farms No.1 mouse assessed as motor impairment at 300 mg/kg, ip after 4 hrs by rotarod test; assay type: toxicity, organism-based; parameters: dose 300 mg/kg, route intraperitoneal; details: in vivo; how it was run: as §2

**Q.** For `CCC1(C)CC(=O)NC1=O` (stereo not drawn) [ETHOSUXIMIDE], which ED50 (Mus musculus [1]) is on record?
**A.** > 500 mg/kg

**Q.** What about the TD50 at 0.25 h [2] of the same compound?
**A.** 341 mg/kg

**Q.** And the ED50 (Mus musculus [3])?
**A.** 167 mg/kg

**Q.** What about the Time (Mus musculus [4]) of the same compound?
**A.** 0.25 h

**Q.** What about the ED50 (Rattus norvegicus [5]) of the same compound?
**A.** > 500 mg/kg

**Q.** And the TD50 at 0.25 h [6]?
**A.** > 500 mg/kg

**Q.** What about the Time (Rattus norvegicus [7]) of the same compound?
**A.** 0.25 h

**Q.** And the Time (Mus musculus [8])?
**A.** 0.25 h

**Q.** With `C[C@H]1C(=O)NC(=O)[C@@H]2CCCN12` as the compound, how does the Activity (Mus musculus [9]) read?
**A.** Non-toxic

**Q.** What about the Activity (Mus musculus [10]) of the same compound?
**A.** Non-toxic

**Q.** And the Activity (Mus musculus [11])?
**A.** Non-toxic

**Q.** And the Activity (Mus musculus [12])?
**A.** Toxic

**Q.** And the Activity (Mus musculus [13])?
**A.** inactive

**Q.** What about the Activity (Mus musculus [14]) of the same compound?
**A.** inactive

**Q.** And the Activity (Mus musculus [15])?
**A.** inactive

**Q.** What about the Activity (Mus musculus [16]) of the same compound?
**A.** inactive

**Q.** And the Activity (Mus musculus [17])?
**A.** inactive

**Q.** And the Activity (Mus musculus [18])?
**A.** inactive

**Q.** And the Activity (Mus musculus [19])?
**A.** Toxic

**Q.** And the Activity (Mus musculus [20])?
**A.** inactive

**Q.** What about the Activity (Mus musculus [21]) of the same compound?
**A.** inactive

**Q.** What about the Activity (Mus musculus [22]) of the same compound?
**A.** inactive

**Q.** And the Activity (Mus musculus [23])?
**A.** inactive

**Q.** And the Activity (Mus musculus [24])?
**A.** inactive

**Q.** What about the Activity (Mus musculus [25]) of the same compound?
**A.** inactive

**Q.** And the Activity (Mus musculus [26])?
**A.** Toxic

**Q.** And the Activity (Mus musculus [27])?
**A.** Non-toxic

**Q.** And the Activity (Mus musculus [28])?
**A.** Non-toxic
